# Experiments:
# [1] = system: PI3Kα, PI3Kβ, PI3Kγ, PI3Kδ; conditions: compared to ZSTK474; cited from earlier work
# PI3Kδ = PI3Kδ (Homo sapiens, UniProt O00329); test: PI3Kδ lipid kinase inhibition, Adapta TR-FRET assay; assay type: biochemical; conditions: in comparison to ZSTK474
# PI3Kγ = PI3Kγ (Homo sapiens, UniProt P48736); test: PI3Kγ lipid kinase inhibition, Adapta TR-FRET assay; assay type: biochemical; conditions: in comparison to ZSTK474
# PI3Kβ = PI3Kβ (Homo sapiens, UniProt P42338); test: PI3Kβ lipid kinase inhibition, Adapta TR-FRET assay; assay type: biochemical; conditions: in comparison to ZSTK474
# [2] = system: PI3Kα, PI3Kβ, PI3Kγ, PI3Kδ; test: PI3K isoform inhibition, statements spanning several isoforms; assay type: biochemical, human; conditions: compared to 6b
# In short: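 Purified human PI3Kα, β, γ and δ enzymes tested in a fluorescence-based Adapta TR-FRET lipid kinase assay, run as a contract service. Inhibitor range 0.1 nM – 10 μM. Data are the average of three experiments, each in duplicate, as mean ± SEM.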
# JAK2V617F MF mouse model = test: Therapy study in JAK2V617F myelofibrosis mouse model; assay type: in vivo; conditions: 325 mg/kg daily p.o., 4 days
# In short: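 JAK2V617F fl/− × Mx1-Cre donor bone marrow mixed with WT C57BL/6 marrow (1:9, WT:mutant). Five million cells transplanted into lethally irradiated C57BL/6 females, with polyI:C given twice 2 weeks after transplant. Spleen volume by 7T MRI (2D multi-slice FLASH, TR/TE 600/8 ms, 40 slices of 0.4 mm) at days 0 and 4, summing pixel areas × slice thickness. Spleens weighed after 5 days of treatment. n=5 vehicle, n=4 treated; mean ± s.d.; Welch's t-test.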
# [3] = system: A375 melanoma, D54 glioblastoma and SET-2 leukemia tumor cell lines; test: CellTiter-Fluor cell viability assay; assay type: cell-based; conditions: Homo sapiens, 72 h, read-out: anti-proliferative activity IC50
# In short: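 Human A375, D54 (DMEM or RPMI, 10% FBS) and SET-2 (20% FBS) cells at 37 °C, 5% CO2; 500–1,000 cells/well seeded and left 24 h, then test compound added at 0.1–20 μM final for 72 h. Read by CellTiter-Fluor fluorescence, with a reference PI3K inhibitor as positive control. Three experiments in duplicate wells; IC50 from curve fit, mean ± SEM.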
# [4] = system: phosphorylation of ERK1/2 (T202/Y204); test: Western blot quantification of pERK1/2 in tumor-derived cell lines; assay type: cell-based; conditions: Homo sapiens, 0.5 h, read-out: inhibition of pERK phosphorylation
# In short: (§1)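 A375 and D54 cells (DMEM, 10% FBS) and SET-2 cells (RPMI, 20% FBS) treated 30 min with 10 μM test compound. PDGF 50 ng/ml added for A375 and D54 only. Cells lysed 20 min on ice in RIPA with protease/phosphatase inhibitors, then SDS-PAGE/PVDF blots probed for pAKT S473, pERK1/2 T202/Y204, total AKT and total ERK1/2, with chemiluminescent detection. Background-subtracted phospho densities normalised to total protein, relative to control. Three experiments; mean ± SEM.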
# [5] = system: phosphorylated ERK1/2 and AKT in spleens of JAK2V617F MF mice; test: pAKT and pERK1/2 in spleens of treated MF mice; assay type: in vivo, mouse; conditions: 325 mg/kg daily p.o., 5 days, vs vehicle
# In short: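 JAK2V617F myelofibrosis mice received test compound orally for 5 days, and spleens were taken after sacrifice. For blots, tissue was homogenised in RIPA and 30 μg protein (by BCA) run by SDS-PAGE. Blots were probed for pERK1/2 and pAKT with β-actin as loading control, 2 animals per group. Flow cytometry: isolated cells stained intracellularly with APC anti-pERK1/2 (pT202/pY204) and anti-pAKT (pS473); mean fluorescence intensity reported.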
# [6] = In vivo tissue levels and metabolic profile by LC-MS/MS; parameters: species or system mouse; conditions: mice, oral 325 mg/kg, approximately 4 h
# In short: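 Mice (n=4 per compound) dosed orally at 325 mg/kg; blood, spleen and bone marrow taken about 4 h later. Tissue extracted by shaking or bead homogenisation and spun at 10,000 × g. Analysed by C18 UPLC (0.1% formic acid water/acetonitrile, 0.6 mL/min) with MRM LC-MS/MS. Internal-standard calibration used 1/X weighting over 0.02–160 ng/mL. Synthesized metabolite standards confirmed identities; levels given as ng/g.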
# [7] = system: phosphorylation of AKT (S473); test: Western blot quantification of pAKT in tumor-derived cell lines; assay type: cell-based; conditions: Homo sapiens, 0.5 h, read-out: inhibition of pAKT phosphorylation
# In short: as §1
# PI3Kβ, sequence (P42338 whole entry, canonical isoform): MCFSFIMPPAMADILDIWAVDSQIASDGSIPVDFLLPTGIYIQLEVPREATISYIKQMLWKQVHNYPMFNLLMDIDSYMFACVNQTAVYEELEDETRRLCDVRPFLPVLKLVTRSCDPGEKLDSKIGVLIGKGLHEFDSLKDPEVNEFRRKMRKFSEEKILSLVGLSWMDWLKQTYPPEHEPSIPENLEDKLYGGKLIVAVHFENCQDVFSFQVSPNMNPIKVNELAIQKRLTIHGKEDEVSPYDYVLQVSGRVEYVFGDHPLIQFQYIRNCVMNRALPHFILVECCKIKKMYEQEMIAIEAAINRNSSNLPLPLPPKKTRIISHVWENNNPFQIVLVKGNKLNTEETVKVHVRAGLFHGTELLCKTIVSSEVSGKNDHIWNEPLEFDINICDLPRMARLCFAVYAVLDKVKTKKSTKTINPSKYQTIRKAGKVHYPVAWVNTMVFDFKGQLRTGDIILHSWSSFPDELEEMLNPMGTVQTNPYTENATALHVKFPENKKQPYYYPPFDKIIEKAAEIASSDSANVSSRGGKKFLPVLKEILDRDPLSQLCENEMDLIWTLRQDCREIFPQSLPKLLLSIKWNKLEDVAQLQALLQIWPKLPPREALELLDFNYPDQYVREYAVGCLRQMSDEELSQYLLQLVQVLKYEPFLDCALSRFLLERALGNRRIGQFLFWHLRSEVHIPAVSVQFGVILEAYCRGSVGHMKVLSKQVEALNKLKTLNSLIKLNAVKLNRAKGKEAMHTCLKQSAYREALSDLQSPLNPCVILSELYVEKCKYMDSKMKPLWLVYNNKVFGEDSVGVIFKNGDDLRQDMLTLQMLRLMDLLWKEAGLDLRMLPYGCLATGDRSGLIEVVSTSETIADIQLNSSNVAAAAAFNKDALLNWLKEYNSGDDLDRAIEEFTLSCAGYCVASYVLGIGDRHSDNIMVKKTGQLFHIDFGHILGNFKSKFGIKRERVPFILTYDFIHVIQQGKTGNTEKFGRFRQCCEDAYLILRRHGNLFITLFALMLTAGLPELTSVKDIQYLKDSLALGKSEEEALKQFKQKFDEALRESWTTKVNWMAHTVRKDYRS
# PI3Kβ, sequence (P27986 whole entry partner, canonical isoform): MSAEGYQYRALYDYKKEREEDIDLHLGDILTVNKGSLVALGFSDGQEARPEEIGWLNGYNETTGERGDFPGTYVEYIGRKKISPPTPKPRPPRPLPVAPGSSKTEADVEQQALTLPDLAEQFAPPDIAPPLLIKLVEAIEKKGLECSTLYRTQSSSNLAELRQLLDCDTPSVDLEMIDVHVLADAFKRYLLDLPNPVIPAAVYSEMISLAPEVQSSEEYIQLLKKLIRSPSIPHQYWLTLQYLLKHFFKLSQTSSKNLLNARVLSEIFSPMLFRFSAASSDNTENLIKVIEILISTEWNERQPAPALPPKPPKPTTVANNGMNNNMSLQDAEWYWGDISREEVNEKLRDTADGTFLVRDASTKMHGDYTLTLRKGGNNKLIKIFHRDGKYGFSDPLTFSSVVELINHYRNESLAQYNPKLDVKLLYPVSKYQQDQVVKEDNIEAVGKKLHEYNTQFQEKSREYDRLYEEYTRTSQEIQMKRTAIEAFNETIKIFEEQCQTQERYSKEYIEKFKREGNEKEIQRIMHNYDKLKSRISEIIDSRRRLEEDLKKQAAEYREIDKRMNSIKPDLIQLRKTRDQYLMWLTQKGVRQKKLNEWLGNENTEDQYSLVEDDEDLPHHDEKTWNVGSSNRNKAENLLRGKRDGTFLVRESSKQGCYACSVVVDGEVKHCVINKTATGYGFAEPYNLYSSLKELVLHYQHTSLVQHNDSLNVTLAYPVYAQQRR
# PI3Kδ, sequence (O00329 whole entry): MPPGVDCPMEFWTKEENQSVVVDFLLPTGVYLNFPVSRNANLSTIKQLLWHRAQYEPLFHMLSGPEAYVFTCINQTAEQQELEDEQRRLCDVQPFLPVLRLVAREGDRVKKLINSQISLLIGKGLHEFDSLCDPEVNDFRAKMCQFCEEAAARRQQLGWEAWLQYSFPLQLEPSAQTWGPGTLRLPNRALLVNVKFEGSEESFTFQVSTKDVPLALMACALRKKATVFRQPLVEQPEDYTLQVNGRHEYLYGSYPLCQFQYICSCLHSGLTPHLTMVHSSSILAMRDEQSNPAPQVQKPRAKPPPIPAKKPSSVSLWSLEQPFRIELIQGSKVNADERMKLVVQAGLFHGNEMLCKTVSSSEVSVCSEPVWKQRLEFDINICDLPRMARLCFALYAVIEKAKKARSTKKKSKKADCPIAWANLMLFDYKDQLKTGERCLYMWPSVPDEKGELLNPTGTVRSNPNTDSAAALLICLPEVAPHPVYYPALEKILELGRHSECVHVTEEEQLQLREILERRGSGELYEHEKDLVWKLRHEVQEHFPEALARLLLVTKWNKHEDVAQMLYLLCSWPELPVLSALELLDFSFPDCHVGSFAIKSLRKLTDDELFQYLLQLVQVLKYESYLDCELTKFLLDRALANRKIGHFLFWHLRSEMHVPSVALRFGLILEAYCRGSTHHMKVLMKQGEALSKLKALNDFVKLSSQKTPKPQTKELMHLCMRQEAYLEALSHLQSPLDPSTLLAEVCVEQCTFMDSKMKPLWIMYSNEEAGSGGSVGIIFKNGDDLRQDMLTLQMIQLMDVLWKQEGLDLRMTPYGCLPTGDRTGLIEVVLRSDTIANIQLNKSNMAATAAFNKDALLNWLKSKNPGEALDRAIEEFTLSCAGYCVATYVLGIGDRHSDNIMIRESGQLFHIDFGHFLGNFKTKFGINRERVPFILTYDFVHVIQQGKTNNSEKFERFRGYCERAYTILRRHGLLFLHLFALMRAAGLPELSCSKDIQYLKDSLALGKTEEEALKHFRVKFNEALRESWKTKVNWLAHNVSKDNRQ
# PI3Kδ, sequence (P27986 whole entry partner): as the sequence (P27986 whole entry partner, canonical isoform) above
# PI3Kγ, sequence (P48736 whole entry): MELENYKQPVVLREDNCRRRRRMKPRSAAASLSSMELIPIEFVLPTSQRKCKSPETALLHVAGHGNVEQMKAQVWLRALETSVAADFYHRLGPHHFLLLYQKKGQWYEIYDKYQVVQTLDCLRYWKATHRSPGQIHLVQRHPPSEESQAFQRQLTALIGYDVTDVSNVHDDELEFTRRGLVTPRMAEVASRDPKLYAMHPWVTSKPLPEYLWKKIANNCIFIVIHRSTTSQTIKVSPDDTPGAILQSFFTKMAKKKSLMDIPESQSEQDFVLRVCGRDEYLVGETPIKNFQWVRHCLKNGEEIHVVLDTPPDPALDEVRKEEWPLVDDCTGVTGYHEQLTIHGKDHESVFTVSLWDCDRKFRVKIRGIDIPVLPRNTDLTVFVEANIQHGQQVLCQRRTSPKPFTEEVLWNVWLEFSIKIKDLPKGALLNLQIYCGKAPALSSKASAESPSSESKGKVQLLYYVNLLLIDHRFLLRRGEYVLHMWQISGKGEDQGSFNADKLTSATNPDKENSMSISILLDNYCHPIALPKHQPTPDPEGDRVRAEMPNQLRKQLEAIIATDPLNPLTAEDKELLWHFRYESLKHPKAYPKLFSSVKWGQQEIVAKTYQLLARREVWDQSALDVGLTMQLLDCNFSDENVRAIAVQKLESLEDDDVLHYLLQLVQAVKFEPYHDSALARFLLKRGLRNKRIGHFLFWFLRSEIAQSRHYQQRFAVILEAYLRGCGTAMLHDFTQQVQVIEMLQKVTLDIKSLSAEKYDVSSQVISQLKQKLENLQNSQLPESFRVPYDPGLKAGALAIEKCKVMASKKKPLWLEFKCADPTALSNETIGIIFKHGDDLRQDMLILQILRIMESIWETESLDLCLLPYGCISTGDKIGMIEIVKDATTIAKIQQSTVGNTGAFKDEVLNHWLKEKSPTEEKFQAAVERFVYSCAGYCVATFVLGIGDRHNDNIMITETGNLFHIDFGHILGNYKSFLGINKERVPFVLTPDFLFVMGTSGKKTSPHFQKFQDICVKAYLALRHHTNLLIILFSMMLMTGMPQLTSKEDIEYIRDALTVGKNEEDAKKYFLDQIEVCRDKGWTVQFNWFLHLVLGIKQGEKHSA
compound,measurement,setting,value
FC(F)c1nc2ccccc2n1-c1nc(N2CCNCC2)nc(N2CCOCC2)n1 [Compound 2a],fold reduction in PI3Kα and PI3Kδ inhibition,[1],36 fold
same,fold reduction in PI3Kβ and PI3Kγ inhibition,[1],> 70 fold
"OCCNc1nc(N2CCOCC2)nc(-n2c(C(F)F)nc3ccccc32)n1 [Compound 6a, 2-((4-(2-(difluoromethyl)-1H-benzo[d]imidazol-1-yl)-6-morpholino-1,3,5-triazin-2-yl)amino)ethan-1-ol]",fold decrease in PI3Kδ inhibition,PI3Kδ,2.5 fold
same,fold lowered potency towards PI3Kγ,PI3Kγ,2.5 fold
same,fold decrease in PI3Kβ inhibition,PI3Kβ,5 fold
"OCCN(CCO)c1nc(N2CCOCC2)nc(-n2c(C(F)F)nc3ccccc32)n1 [Compound 6b, 2,2’-((4-(2-(difluoromethyl)-1H-benzo[d]imidazol-1-yl)-6-morpholino-1,3,5-triazin-2-yl)azanediyl)bis(ethan-1-ol)]",fold decrease in PI3Kδ inhibition,PI3Kδ,2.5 fold
same,fold decrease in PI3Kβ inhibition,PI3Kβ,5 fold
"COCCNc1nc(N2CCOCC2)nc(-n2c(C(F)F)nc3ccccc32)n1 [Compound 6c, 4-(2-(difluoromethyl)-1H-benzo[d]imidazol-1-yl)-N-(2-methoxyethyl)-6-morpholino-1,3,5-triazin-2-amine]",fold decrease in PI3Kβ inhibition,PI3Kβ,14 fold
"COCCN(CCO)c1nc(N2CCOCC2)nc(-n2c(C(F)F)nc3ccccc32)n1 [Compound 6d, 2-((4-(2-(difluoromethyl)-1H-benzo[d]imidazol-1-yl)-6-morpholino-1,3,5-triazin-2-yl)(2-methoxyethyl)amino)ethan-1-ol]",fold lower potency towards PI3Kβ and PI3Kγ,[2],2 fold
"O=C(NOCCOCCOCCOCCNc1nc(N2CCOCC2)nc(-n2c(C(F)F)nc3ccccc32)n1)c1ccc(F)c(F)c1Nc1ccc(I)cc1F [Compound 6r, N-(2-(2-(2-(2-((4-(2-(difluoromethyl)-1H-benzo[d]imidazol-1-yl)-6-morpholino-1,3,5-triazin-2-yl)amino)ethoxy)ethoxy)ethoxy)ethoxy)-3,4-difluoro-2-((2-fluoro-4-iodophenyl)amino)benzamide]",spleen volume by MRI compared with vehicle,JAK2V617F MF mouse model,significantly reduced
same,IC50,[3],10.7 to 17.3 µM
same,inhibition at 10 µM,[4],66 to 85%
same,phosphorylated ERK1/2 and AKT levels in spleen,[5],significantly reduced
same,in vivo metabolites identified,[6],MV-187 (6a) and PD0316684 and MV4–6
same,inhibition at 10 µM,[7],22 to 29%
"O=C(NOCCOCCOCCOCCN(CCO)c1nc(N2CCOCC2)nc(-n2c(C(F)F)nc3ccccc32)n1)c1ccc(F)c(F)c1Nc1ccc(I)cc1F [Compound 6s, N-((3-(4-(2-(difluoromethyl)-1H-benzo[d]imidazol-1-yl)-6-morpholino-1,3,5-triazin-2-yl)-1-hydroxy-6,9,12-trioxa-3-azatetradecan-14-yl)oxy)-3,4-difluoro-2-((2-fluoro-4-iodophenyl)amino)benzamide]",spleen volume by MRI compared with vehicle,JAK2V617F MF mouse model,significantly reduced
same,IC50,[3],7 to 9.9 µM
same,inhibition at 10 µM,[4],87 to 96%
same,phosphorylated ERK1/2 and AKT levels in spleen,[5],significantly reduced
same,in vivo metabolites identified,[6],"MV5–46 (6o), which is then further metabolized to MV5–32 (6b) and MV4–187 (6a)"
same,inhibition at 10 µM,[7],55 to 71%
